Test results taken from ChEMBL document CHEMBL3351236, “Prodrug oncrasin-266 improves the stability, pharmacokinetics, and safety of NSC-743380” (Bioorg Med Chem, 2014).
Calls of active or inactive are those of the source. No cut-off for these calls is given here.

How the values were obtained:
Lung [1] = assay: Drug level in lung of Balb/c mouse xenografted with human Calu3 cells assessed as aldehyde metabolite level at 60 mg/kg, iv using compound formulated in Solutol HS15 and ethyl alcohol measured after 24 hrs by HPLC/MS method; format: ADME, organism-based, Calu-3; set-up: dose 60 mg/kg, route intravenous; details: in vivo
How it was run: (§1)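 Nude mice bearing subcutaneous Calu3 xenografts, 1 mouse per treatment group. Organs and tumor were taken 24 h later and kept at −80°C, then homogenized in methanol (50 mg/ml) on ice. Homogenate was extracted with acetonitrile containing 0.2% formic acid plus an internal standard, centrifuged, and the supernatant analyzed by HPLC/MS.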

Tumour [2] = assay: Drug level in tumor of Balb/c mouse xenografted with human Calu3 cells assessed as aldehyde metabolite level at 60 mg/kg, iv using compound formulated in Solutol HS15 and ethyl alcohol measured after 24 hrs by HPLC/MS method; format: ADME, organism-based, Neoplasm, Calu-3; set-up: dose 60 mg/kg, route intravenous; details: in vivo; how it was run: as §1
Kidney [3] = assay: Drug level in kidney of Balb/c mouse xenografted with human Calu3 cells assessed as aldehyde metabolite level at 60 mg/kg, iv using compound formulated in Solutol HS15 and ethyl alcohol measured after 24 hrs by HPLC/MS method; format: ADME, organism-based, Calu-3; set-up: dose 60 mg/kg, route intravenous; details: in vivo; how it was run: as §1
Spleen = assay: Drug level in spleen of Balb/c mouse xenografted with human Calu3 cells assessed as aldehyde metabolite level at 60 mg/kg, iv using compound formulated in Solutol HS15 and ethyl alcohol measured after 24 hrs by HPLC/MS method; format: ADME, organism-based, Calu-3; set-up: dose 60 mg/kg, route intravenous; details: in vivo; how it was run: as §1
Intestine = assay: Drug level in intestine of Balb/c mouse xenografted with human Calu3 cells assessed as aldehyde metabolite level at 60 mg/kg, iv using compound formulated in Solutol HS15 and ethyl alcohol measured after 24 hrs by HPLC/MS method; format: ADME, organism-based, Calu-3; set-up: dose 60 mg/kg, route intravenous; details: in vivo; how it was run: as §1
[4] = Drug level in liver of Balb/c mouse xenografted with human Calu3 cells at 60 mg/kg, iv using compound formulated in Solutol HS15 and ethyl alcohol measured after 24 hrs by HPLC/MS method; format: ADME, organism-based, Calu-3; set-up: dose 60 mg/kg, route intravenous; details: read-out: Drug uptake; how it was run: as §1
Liver [5] = assay: Drug level in liver of Balb/c mouse xenografted with human Calu3 cells assessed as oncrasin-72 level at 60 mg/kg, iv using compound formulated in Solutol HS15 and ethyl alcohol measured after 24 hrs by HPLC/MS method; format: ADME, organism-based, Calu-3; set-up: dose 60 mg/kg, route intravenous; details: in vivo; how it was run: as §1
Lung [6] = assay: Drug level in lung of Balb/c mouse xenografted with human Calu3 cells assessed as oncrasin-72 level at 60 mg/kg, iv using compound formulated in Solutol HS15 and ethyl alcohol measured after 24 hrs by HPLC/MS method; format: ADME, organism-based, Calu-3; set-up: dose 60 mg/kg, route intravenous; details: in vivo; how it was run: as §1
Tumour [7] = assay: Drug level in tumor of Balb/c mouse xenografted with human Calu3 cells assessed as oncrasin-72 level at 60 mg/kg, iv using compound formulated in Solutol HS15 and ethyl alcohol measured after 24 hrs by HPLC/MS method; format: ADME, organism-based, Neoplasm, Calu-3; set-up: dose 60 mg/kg, route intravenous; details: in vivo; how it was run: as §1
Kidney [8] = assay: Drug level in kidney of Balb/c mouse xenografted with human Calu3 cells assessed as oncrasin-72 level at 60 mg/kg, iv using compound formulated in Solutol HS15 and ethyl alcohol measured after 24 hrs by HPLC/MS method; format: ADME, organism-based, Calu-3; set-up: dose 60 mg/kg, route intravenous; details: in vivo; how it was run: as §1
Mus musculus [9] = assay: Toxicity in Balb/c mouse assessed as mortality level at 300 mg/kg, ip using compound formulated in Solutol HS15 and ethyl alcohol measured after 1 day; format: organism-based; set-up: dose 300 mg/kg, route intraperitoneal; details: in vivo, 24 h
How it was run: (§2)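 Acute toxicity: 3 Balb/c mice (7–8 weeks) per group, given i.p. 300 mg/kg on day 1 and again on day 2. Deaths were recorded by day; survivors were followed for 2 weeks.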

Mus musculus [10] = assay: Toxicity in Balb/c mouse assessed as survival at 300 mg/kg, ip using compound formulated in Solutol HS15 and ethyl alcohol; format: organism-based; set-up: dose 300 mg/kg, route intraperitoneal; details: in vivo; how it was run: as §2
Mus musculus [11] = assay: Toxicity in Balb/c mouse assessed as mortality at 150 mg/kg, ip dosed daily for 3 days using compound formulated in Solutol HS15 and ethyl alcohol measured on day 5; format: organism-based; set-up: dose 150 mg/kg, route intraperitoneal; details: in vivo, 72 h
Mus musculus [12] = assay: Toxicity in Balb/c mouse assessed as serum AST level at 150 mg/kg, ip dosed daily for 3 days using compound formulated in Solutol HS15 and ethyl alcohol measured on day 6; format: organism-based; set-up: dose 150 mg/kg, route intraperitoneal; details: in vivo, 72 h
Mus musculus [13] = assay: Toxicity in Balb/c mouse assessed as serum ALT level at 150 mg/kg, ip dosed daily for 3 days using compound formulated in Solutol HS15 and ethyl alcohol measured on day 6; format: organism-based; set-up: dose 150 mg/kg, route intraperitoneal; details: in vivo, 72 h
Mus musculus [14] = assay: Toxicity in Balb/c mouse assessed as serum ALP level at 150 mg/kg, ip dosed daily for 3 days using compound formulated in Solutol HS15 and ethyl alcohol measured on day 6; format: organism-based; set-up: dose 150 mg/kg, route intraperitoneal; details: in vivo, 72 h
Mus musculus [15] = assay: Toxicity in Balb/c mouse assessed as serum ALT level at 25 mg/kg, ip dosed daily for 8 days using compound formulated in Solutol HS15 and ethyl alcohol measured on day 6; format: organism-based; set-up: dose 25 mg/kg, route intraperitoneal; details: in vivo, 192 h
Mus musculus [16] = assay: Toxicity in Balb/c mouse assessed as serum ALP level at 25 mg/kg, ip dosed daily for 8 days using compound formulated in Solutol HS15 and ethyl alcohol measured on day 6; format: organism-based; set-up: dose 25 mg/kg, route intraperitoneal; details: in vivo, 192 h
Mus musculus [17] = assay: Toxicity in Balb/c mouse assessed as changes in blood cell parameters at 150 mg/kg, ip dosed daily for 3 days using compound formulated in Solutol HS15 and ethyl alcohol measured after 48 hrs; format: organism-based; set-up: dose 150 mg/kg, route intraperitoneal; details: in vivo
[18] = Pro-drug conversion in pH 7.4 PBS solution assessed as oncrasin-72 release at 0.5 mg/ml by HPLC method; format: ADME; details: buffer, TDE = time-dependent effect
How it was run: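 Stock in DMSO/acetonitrile was diluted in PBS pH 7.4 to 0.5 mg/ml, with final 12% DMSO and 18% acetonitrile. Incubated at 37°C for up to 24 h. Aliquots taken at 0.5, 1, 3, 6 and 24 h were held at −20°C, then diluted 50-fold in acetonitrile for HPLC. One of two experiments shown.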

Plasma = assay: Pro-drug conversion in human plasma assessed as oncrasin-72 release by HPLC method; format: ADME, cell-free
NCI-H157 = assay: Anticancer activity against human NCI-H157 cells at 0.03 to 30 uM by sulforhodamine B assay; format: functional, cell-based
How it was run: (§3)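 Sulforhodamine B viability assay on lung cancer cells exposed to a range of compound concentrations for 3 days. Untreated reference: DMSO-treated cells set as 100. Values are mean ± SD of quadruplicate wells.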

NCI-H460 = assay: Anticancer activity against human H460 cells at 0.03 to 30 uM by sulforhodamine B assay; format: functional, cell-based; how it was run: as §3
Calu-3 = assay: Anticancer activity against human Calu3 cells at 0.03 to 30 uM by sulforhodamine B assay; format: functional, cell-based; how it was run: as §3
NCI-H1299 = assay: Anticancer activity against human H1299 cells at 0.03 to 30 uM by sulforhodamine B assay; format: functional, cell-based; how it was run: as §3
[19] = Stability in powder form in non-evacuated chambers at 37 degC after 1 to 14 days by HPLC method; format: physicochemical
How it was run: (§4)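 Powders were kept at 4°C, room temperature (21°C) or 37°C and sampled for up to 90 days. Each aliquot was dissolved in DMSO, diluted with 9 volumes acetonitrile, and analyzed by HPLC for purity.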

[20] = Stability in powder form in non-evacuated chambers at room temperature by HPLC method; format: physicochemical; how it was run: as §4
[21] = Stability in powder form in non-evacuated chambers at 4 degC by HPLC method; format: physicochemical; how it was run: as §4
[22] = Stability in powder form in non-evacuated chambers at 37 degC after 90 days by HPLC method; format: physicochemical; details: read-out: Stability; how it was run: as §4
[23] = Stability in stock solution with Solutol HS15 and ethyl alcohol solvent at room temperature by HPLC method; format: physicochemical
How it was run: (§5)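 Stock solutions were made by dissolving compound in 75% (w/v) Solutol HS15 in ethanol (about 20% v/v ethanol). Final concentrations were 8 mg/ml for prodrug and 5 mg/ml for parent. Stocks were stored at 4°C or room temperature; aliquots were frozen at −20°C before HPLC.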

[24] = Stability in stock solution with Solutol HS15 and ethyl alcohol solvent at 4 degC by HPLC method; format: physicochemical; how it was run: as §5
[25] = Stability in injectable solution with Solutol HS15 and ethyl alcohol and 0.9% NaCl assessed as drug hydrolysis within 7 hrs at room temperature by HPLC method; format: physicochemical; details: injectable solution; read-out: Drug degradation
[26] = Stability in injectable solution with Solutol HS15 and ethyl alcohol and 0.9% NaCl assessed as drug hydrolysis within 7 hrs at 37 degC by HPLC method; format: physicochemical; details: read-out: Drug degradation
[27] = Half life in Balb/c mouse at 25 mg/kg, iv using compound formulated in Solutol HS15 and ethyl alcohol by HPLC/MS method; format: ADME, organism-based; set-up: dose 25 mg/kg, route intravenous; details: in vivo
How it was run: (§6)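 Balb/c mice received 25 mg/kg by tail vein in Solutol HS15/ethanol vehicle. Blood was drawn from the tail vein at 0, 1, 2, 3.5, 7 and 24 h, 3 mice per time point, into lithium-heparin tubes. Plasma (50 µl) was precipitated with 150 µl acetonitrile containing 0.2% formic acid and internal standard, iced 15 min, centrifuged, and the supernatant analyzed by HPLC/MS for parent and released drug.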

Mus musculus [28] = assay: Half life in Balb/c mouse assessed as oncrasin-72 release at 25 mg/kg, iv using compound formulated in Solutol HS15 and ethyl alcohol by HPLC/MS method; format: ADME, organism-based; set-up: dose 25 mg/kg, route intravenous; details: in vivo; how it was run: as §6
Liver [29] = assay: Drug level in liver of Balb/c mouse xenografted with human Calu3 cells assessed as aldehyde metabolite level at 60 mg/kg, iv using compound formulated in Solutol HS15 and ethyl alcohol measured after 24 hrs by HPLC/MS method; format: ADME, organism-based, Calu-3; set-up: dose 60 mg/kg, route intravenous; details: in vivo; how it was run: as §1
Mus musculus [30] = assay: Toxicity in Balb/c mouse assessed as serum AST level at 25 mg/kg, ip dosed daily for 8 days using compound formulated in Solutol HS15 and ethyl alcohol; details: in vivo, 192 h
Mus musculus [31] = assay: Toxicity in Balb/c mouse assessed as histopathological changes in liver at 150 mg/kg, ip dosed once using compound formulated in Solutol HS15 and ethyl alcohol measured after 48 hrs; details: in vivo

With `O=C(CC1CCCCC1)OCc1cn(Cc2cccc(Cl)c2)c2ccccc12` the Drug uptake (Lung [1]) was 68.4 µg/g, the Drug uptake (Tumour [2]) was 4.4 µg/g and the Drug uptake (Kidney [3]) was 26.5 µg/g. For the same molecule, the Drug uptake (Spleen) was 34 µg/g, the Drug uptake (Intestine) was 5.9 µg/g and the concentration at 24 h [4] was 157000 ng/g. For the same molecule, the Drug uptake (Liver [5]) was 12.6 µg/g, the Drug uptake (Lung [6]) was 7.7 µg/g and the Drug uptake (Tumour [7]) was 4.7 µg/g. For the same molecule, the Drug uptake (Kidney [8]) was 7.3 µg/g, the Activity (Mus musculus [9]) was “Toxic” and the Survival (Mus musculus [10]) was 2 weeks. The Activity (Mus musculus [11]) was “Non-toxic”, the Activity (Mus musculus [12]) was 325.5 U/L and the Activity (Mus musculus [13]) was 115.5 U/L. It also gave an Activity (Mus musculus [14]) of 50 U/L, an Activity (Mus musculus [15]) of 36.3 U/L and an Activity (Mus musculus [16]) of 76 U/L. The Activity (Mus musculus [17]) was “Non-toxic”, the Drug metabolism [18] was “tde” and the Drug metabolism (Plasma) was “metabolite_detected”. The Activity (NCI-H157) was “Active”, the Activity (NCI-H460) was “Active” and the Activity (Calu-3) was “Active”. For the same molecule, the Activity (NCI-H1299) was “inactive”, the Stability [19] was “Stable” and the Stability [20] was 90 days. It also gave a Stability [21] of 90 days, a remaining at 2160 h [22] of less than 5% and a Stability [23] of 2 weeks. It also gave a Stability [24] of 4 weeks, a degraded at 7 h [25] of 10% and a degraded at 7 h [26] greater than 10%. The half-life [27] was 1 h, the t1/2 (Mus musculus [28]) was 1.25 h and the Drug uptake (Liver [29]) was 14.9 µg/g. For the same molecule, the Activity (Mus musculus [30]) was 94 U/L and the Activity (Mus musculus [31]) was “Non-toxic”.
